One experiment has as its system Pseudomonas fluorescens. The experiment is described as follows: Antibacterial activity against Pseudomonas fluorescens ATCC 13525. Type of experiment: functional.
The subject of another experiment is Escherichia coli. Kind of experiment: Antibacterial activity against Escherichia coli ATCC 35218. Type of experiment: functional.
For a further experiment, the system named is Bacillus subtilis. The experiment is described as follows: microbe, parasite or virus in culture. The note with it: ATCC 6633. It counts as functional.
The test system of the next experiment is Staphylococcus aureus. Kind of experiment: Antibacterial activity against Staphylococcus aureus ATCC 6538. It counts as functional.
The next experiment concerns Pseudomonas aeruginosa. Kind of experiment: Antibacterial activity against Pseudomonas aeruginosa ATCC 13525. Type of experiment: functional, organism-based. The essentials: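 Broth microdilution in MH medium with an inoculum of about 10⁵ cfu/mL. Compounds were serially diluted from a DMSO stock and incubated 24 h at 37 °C. MIC was read visually, then confirmed colorimetrically: MTT (2 mg/mL in PBS, pH 7.4) was added for 4–5 h at room temperature, the dye was extracted with isopropanol/5% 1 mol/L HCl for 12 h, and OD was read at 550 nm.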

Converted amounts (≈) assume the structure as drawn. The source made the active and inactive calls. The rule behind the calls is not given here.

Consider `COC1CC(c2ccccc2)=NN1/C(C)=N\OC(=O)c1ccc(F)cc1` (stereo not drawn), for which the MIC was 12.5 µg/mL (≈ 35.2 µM) in the experiment with Pseudomonas fluorescens, 6.25 µg/mL (≈ 17.6 µM) in the experiment on Escherichia coli, 3.12 µg/mL (≈ 8.79 µM) against Bacillus subtilis and 6.25 µg/mL (≈ 17.6 µM) in the experiment with Staphylococcus aureus.
On to `COC1CC(c2ccccc2)=NN1/C(C)=N\OC(=O)/C=C/c1ccccc1` (stereo not drawn), for which the MIC in the experiment with Pseudomonas fluorescens was 3.12 µg/mL (≈ 8.6 µM); with Escherichia coli it was 6.25 µg/mL (≈ 17.2 µM); in the experiment on Bacillus subtilis it was 1.56 µg/mL (≈ 4.3 µM); in the experiment on Staphylococcus aureus, 12.5 µg/mL (≈ 34.4 µM).
Take `C/C(=N/OC(=O)c1ccc(Cl)cc1)N1N=C(c2ccc(Cl)cc2Cl)CC1c1ccccc1F` (stereo not drawn): the MIC amounted to 50 µg/mL (≈ 99.1 µM) in the experiment on Pseudomonas fluorescens, 50 µg/mL (≈ 99.1 µM) against Escherichia coli, 12.5 µg/mL (≈ 24.8 µM) against Bacillus subtilis and 50 µg/mL (≈ 99.1 µM) in the experiment with Staphylococcus aureus. Also, in the experiment with Pseudomonas aeruginosa, the outcome was Active.
For the compound `C/C(=N/OC(=O)c1ccccc1C)N1N=C(c2ccc(Cl)cc2Cl)CC1c1ccc(C(F)(F)F)cc1` (stereo not drawn), the MIC with Pseudomonas fluorescens, in the experiment with Escherichia coli, in the experiment on Bacillus subtilis and in the experiment on Staphylococcus aureus was 50 µg/mL (≈ 93.6 µM) each time. Also, the outcome in the experiment with Pseudomonas aeruginosa was Active.
With `CC1=NN(/C(C)=N\OC(=O)c2ccc(C(F)(F)F)cc2)C(c2ccccc2OCc2ccc(F)cc2)C1` (stereo not drawn), the MIC with Pseudomonas fluorescens, against Escherichia coli, in the experiment on Bacillus subtilis and in the experiment with Staphylococcus aureus was 50 µg/mL (≈ 97.4 µM) in each case. Moreover, the outcome in the experiment on Pseudomonas aeruginosa was Active.
As for `C/C(=N/OC(=O)c1ccccc1[N+](=O)[O-])N1N=C(c2ccc(Cl)cc2Cl)CC1c1ccccc1F` (stereo not drawn), the MIC stood at 50 µg/mL (≈ 97 µM) against Pseudomonas fluorescens, 50 µg/mL (≈ 97 µM) in the experiment on Escherichia coli, 25 µg/mL (≈ 48.5 µM) in the experiment with Bacillus subtilis and 50 µg/mL (≈ 97 µM) against Staphylococcus aureus. In addition, in the experiment on Pseudomonas aeruginosa, the outcome was Active.
Turning to `CCC(=O)O/N=C(/C)N1N=C(c2ccccc2)CC1OC` (stereo not drawn), the MIC against Pseudomonas fluorescens was determined as 12.5 µg/mL (≈ 43.2 µM); against Escherichia coli, 12.5 µg/mL (≈ 43.2 µM); with Bacillus subtilis, 12.5 µg/mL (≈ 43.2 µM); with Staphylococcus aureus, 25 µg/mL (≈ 86.4 µM).
With `COC1CC(c2ccccc2)=NN1/C(C)=N\OC(=O)c1ccccc1[N+](=O)[O-]` (stereo not drawn), the MIC against Pseudomonas fluorescens was 12.5 µg/mL (≈ 32.7 µM); in the experiment on Escherichia coli, 6.25 µg/mL (≈ 16.3 µM); with Bacillus subtilis it was 6.25 µg/mL (≈ 16.3 µM); in the experiment with Staphylococcus aureus, 12.5 µg/mL (≈ 32.7 µM).
Consider `CC1=NN(/C(C)=N\OC(=O)c2ccc(Cl)cc2Cl)C(c2ccc(OCc3ccc(F)cc3)cc2)C1` (stereo not drawn), for which the MIC was 50 µg/mL (≈ 97.2 µM) in the experiment with Pseudomonas fluorescens, 12.5 µg/mL (≈ 24.3 µM) against Escherichia coli, 12.5 µg/mL (≈ 24.3 µM) in the experiment with Bacillus subtilis and 12.5 µg/mL (≈ 24.3 µM) in the experiment with Staphylococcus aureus. Further, the outcome in the experiment with Pseudomonas aeruginosa was Active.
As for `CCCC(=O)O/N=C(/C)N1N=C(C)CC1c1ccccc1OCc1ccc(F)cc1` (stereo not drawn), the MIC against Pseudomonas fluorescens, with Escherichia coli, in the experiment with Bacillus subtilis and in the experiment on Staphylococcus aureus was 50 µg/mL (≈ 122 µM) each time. Further, the result with Pseudomonas aeruginosa was Active.
As to `CC1=NN(/C(C)=N\OC(=O)c2ccc(C(F)(F)F)cc2)C(c2ccc(OCc3ccc(F)cc3)cc2)C1` (stereo not drawn), the MIC against Pseudomonas fluorescens came to 25 µg/mL (≈ 48.7 µM); against Escherichia coli, 25 µg/mL (≈ 48.7 µM); in the experiment with Bacillus subtilis it was 25 µg/mL (≈ 48.7 µM); in the experiment on Staphylococcus aureus it was 50 µg/mL (≈ 97.4 µM). Besides, the result in the experiment with Pseudomonas aeruginosa was Active.
Consider `CC1=NN(/C(C)=N\OC(=O)c2ccccc2Cl)C(c2ccc(OCc3ccc(F)cc3)cc2)C1` (stereo not drawn), for which the MIC in the experiment with Pseudomonas fluorescens came to 50 µg/mL (≈ 104 µM); with Escherichia coli, 50 µg/mL (≈ 104 µM); in the experiment on Bacillus subtilis, 50 µg/mL (≈ 104 µM); in the experiment on Staphylococcus aureus it was 12.5 µg/mL (≈ 26 µM). Besides, in the experiment on Pseudomonas aeruginosa, the result was Active.
Turning to `CC1=NN(/C(C)=N\OC(=O)c2ccc(Cl)cc2)C(c2ccc(OCc3ccc(F)cc3)cc2)C1` (stereo not drawn), the MIC in the experiment on Pseudomonas fluorescens, in the experiment with Escherichia coli, against Bacillus subtilis and against Staphylococcus aureus was over 50 µg/mL throughout. For the same compound, the result in the experiment on Pseudomonas aeruginosa was Active.
Regarding `CCC(=O)O/N=C(/C)N1N=C(c2ccc(Cl)cc2Cl)CC1c1ccccc1F` (stereo not drawn), the MIC in the experiment on Pseudomonas fluorescens, in the experiment with Escherichia coli, in the experiment with Bacillus subtilis and with Staphylococcus aureus was 50 µg/mL (≈ 118 µM) in each case. Besides, the outcome in the experiment on Pseudomonas aeruginosa was Active.
On to `C/C(=N/OC(=O)c1ccccc1C)N1N=C(c2ccc(Cl)cc2Cl)CC1c1ccccc1F` (stereo not drawn), for which the MIC with Pseudomonas fluorescens, in the experiment on Escherichia coli, in the experiment on Bacillus subtilis and against Staphylococcus aureus was 50 µg/mL (≈ 103 µM) each time. In addition, in the experiment with Pseudomonas aeruginosa, the result was Active.
Turning to `CC1=NN(/C(C)=N\OC(=O)c2ccc(F)cc2)C(c2ccc(OCc3ccc(F)cc3)cc2)C1` (stereo not drawn), the MIC in the experiment on Pseudomonas fluorescens, with Escherichia coli, in the experiment on Bacillus subtilis and with Staphylococcus aureus was 50 µg/mL (≈ 108 µM) throughout. Also, the outcome in the experiment on Pseudomonas aeruginosa was Active.
For the compound `CCC(=O)O/N=C(/C)N1N=C(c2ccc(Cl)cc2Cl)CC1c1ccc(C(F)(F)F)cc1` (stereo not drawn), the MIC against Pseudomonas fluorescens, against Escherichia coli, in the experiment on Bacillus subtilis and in the experiment on Staphylococcus aureus was 50 µg/mL (≈ 106 µM) throughout. Further, in the experiment on Pseudomonas aeruginosa, the result was Active.
With `CC1=NN(/C(C)=N\OC(=O)c2ccccc2F)C(c2ccccc2OCc2ccc(F)cc2)C1` (stereo not drawn), the MIC against Pseudomonas fluorescens, against Escherichia coli, against Bacillus subtilis and against Staphylococcus aureus was 50 µg/mL (≈ 108 µM) in each case. In addition, in the experiment on Pseudomonas aeruginosa, the outcome was Active.
For the compound `CCCC(=O)O/N=C(/C)N1N=C(C)CC1c1ccc(OCc2ccc(F)cc2)cc1` (stereo not drawn), the MIC against Pseudomonas fluorescens is 50 µg/mL (≈ 122 µM); against Escherichia coli, over 50 µg/mL; in the experiment on Bacillus subtilis, 50 µg/mL (≈ 122 µM); against Staphylococcus aureus, over 50 µg/mL. In the experiment on Pseudomonas aeruginosa, the outcome was Active.
As to `COC1CC(c2ccccc2)=NN1/C(C)=N\OC(=O)c1ccccc1C` (stereo not drawn), the MIC with Pseudomonas fluorescens was determined as 25 µg/mL (≈ 71.1 µM); in the experiment with Escherichia coli, 12.5 µg/mL (≈ 35.6 µM); against Bacillus subtilis it was 12.5 µg/mL (≈ 35.6 µM); against Staphylococcus aureus it was 12.5 µg/mL (≈ 35.6 µM).
On to `C/C(=N/OC(=O)/C=C/c1ccccc1)N1N=C(c2ccc(Cl)cc2Cl)CC1c1ccccc1F` (stereo not drawn), for which the MIC with Pseudomonas fluorescens came out at 3.12 µg/mL (≈ 6.3 µM); in the experiment with Escherichia coli it was 6.25 µg/mL (≈ 12.6 µM); with Bacillus subtilis, 6.25 µg/mL (≈ 12.6 µM); against Staphylococcus aureus it was 50 µg/mL (≈ 101 µM). The result in the experiment on Pseudomonas aeruginosa was Active.
Consider `C/C(=N/OC(=O)c1ccc(F)cc1)N1N=C(c2ccc(Cl)cc2Cl)CC1c1ccccc1F` (stereo not drawn), for which the MIC in the experiment with Pseudomonas fluorescens came out at 25 µg/mL (≈ 51.2 µM); in the experiment on Escherichia coli it was 25 µg/mL (≈ 51.2 µM); with Bacillus subtilis, 25 µg/mL (≈ 51.2 µM); in the experiment on Staphylococcus aureus it was 12.5 µg/mL (≈ 25.6 µM). Besides, the outcome with Pseudomonas aeruginosa was Active.
With `CC1=NN(/C(C)=N\OC(=O)/C=C/c2ccccc2)C(c2ccc(OCc3ccc(F)cc3)cc2)C1` (stereo not drawn), the MIC in the experiment on Pseudomonas fluorescens, against Escherichia coli, in the experiment with Bacillus subtilis and in the experiment with Staphylococcus aureus was 12.5 µg/mL (≈ 26.5 µM) each time. The outcome in the experiment on Pseudomonas aeruginosa was Active.
As for `CC1=NN(/C(C)=N\OC(=O)c2ccccc2F)C(c2ccc(OCc3ccc(F)cc3)cc2)C1` (stereo not drawn), the MIC against Pseudomonas fluorescens turned out to be 25 µg/mL (≈ 53.9 µM); against Escherichia coli it was 50 µg/mL (≈ 108 µM); against Bacillus subtilis, 25 µg/mL (≈ 53.9 µM); against Staphylococcus aureus, 50 µg/mL (≈ 108 µM). In the experiment with Pseudomonas aeruginosa, the outcome was Active.
For `C=CC(=O)O/N=C(/C)N1N=C(c2ccc(Cl)cc2Cl)CC1c1ccc(C(F)(F)F)cc1` (stereo not drawn), the MIC against Pseudomonas fluorescens was found to be 12.5 µg/mL (≈ 26.6 µM); against Escherichia coli, 6.25 µg/mL (≈ 13.3 µM); against Bacillus subtilis it was 3.12 µg/mL (≈ 6.65 µM); against Staphylococcus aureus, 12.5 µg/mL (≈ 26.6 µM). In the experiment with Pseudomonas aeruginosa, the result was Active.
With `NC[C@H]1O[C@H](O[C@H]2[C@H](O)[C@@H](O[C@H]3O[C@H](CO)[C@@H](O)[C@H](N)[C@H]3O)[C@H](N)C[C@@H]2N)[C@H](O)[C@@H](O)[C@@H]1O` [KANAMYCIN], the MIC against Pseudomonas fluorescens turned out to be 3.12 µg/mL (≈ 6.45 µM); in the experiment with Escherichia coli, 1.56 µg/mL (≈ 3.22 µM); against Bacillus subtilis, 0.39 µg/mL (≈ 0.805 µM); in the experiment on Staphylococcus aureus it was 3.12 µg/mL (≈ 6.45 µM).
For `COC1CC(c2ccccc2)=NN1/C(C)=N\OC(=O)c1ccc(Cl)cc1` (stereo not drawn), the MIC against Pseudomonas fluorescens is 6.25 µg/mL (≈ 16.8 µM); in the experiment with Escherichia coli it was 6.25 µg/mL (≈ 16.8 µM); in the experiment on Bacillus subtilis it was 3.12 µg/mL (≈ 8.4 µM); in the experiment with Staphylococcus aureus, 25 µg/mL (≈ 67.2 µM).
